Reference: PubChem BioAssay AID651876 (Broad Institute, 2012)
Activity calls are given as the source filed them.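 The calls were made as follows: active = inhibition above 20% at 50 µM; inactive = the rest.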

Target: Kelch-like ECH-associated protein 1 (Homo sapiens) (UniProt Q14145)
Assay: competitive SPR blockade of Keap1/Nrf2 binding – biophysical, dry powder, orthogonal assay for Keap1-Nrf2 interaction inhibitor project, confirmation (AID 651876)
Conditions: Keap1 Kelch binding to Nrf2 peptide, stronger effect = higher value
Procedure, shortened: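 Material: Keap1 Kelch domain, biochemical; amount: 40 nM Kelch domain; probe or stimulus: biotinylated 16mer Nrf2 peptide captured on streptavidin CM5 surface; compound: two single doses per compound, 5 µM and 50 µM; timing: Kelch–compound preincubation at room temperature, SPR injection at 25 °C; technique: Double-referenced SPR association slopes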

Sequence of Kelch-like ECH-associated protein 1 (Homo sapiens) (Q14145 whole entry, looked up): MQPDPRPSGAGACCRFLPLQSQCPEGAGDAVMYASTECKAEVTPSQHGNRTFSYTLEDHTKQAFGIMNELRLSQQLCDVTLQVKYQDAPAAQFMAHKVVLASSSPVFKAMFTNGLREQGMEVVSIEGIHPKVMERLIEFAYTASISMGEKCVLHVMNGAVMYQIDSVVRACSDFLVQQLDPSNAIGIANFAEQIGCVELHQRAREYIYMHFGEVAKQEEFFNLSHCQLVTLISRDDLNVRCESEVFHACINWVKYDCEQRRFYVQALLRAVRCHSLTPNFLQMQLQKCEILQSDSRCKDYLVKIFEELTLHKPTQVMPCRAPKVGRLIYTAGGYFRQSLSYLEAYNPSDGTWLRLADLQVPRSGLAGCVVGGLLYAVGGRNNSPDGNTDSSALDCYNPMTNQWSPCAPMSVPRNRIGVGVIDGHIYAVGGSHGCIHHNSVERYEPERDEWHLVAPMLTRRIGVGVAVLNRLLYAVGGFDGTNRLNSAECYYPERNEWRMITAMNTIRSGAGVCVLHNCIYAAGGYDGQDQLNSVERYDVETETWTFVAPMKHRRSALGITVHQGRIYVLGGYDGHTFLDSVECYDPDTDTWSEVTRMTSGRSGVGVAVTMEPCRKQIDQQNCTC

inhibition (at 50 µM)	inhibition (inhibition, at 5 µM)	Structure (SMILES)
10.5% (inactive)	-5.37%	Cc1ccc(S(=O)(=O)NC2=CC(=N[C@@H](C)C(=O)OC(C)(C)C)C(=O)c3ccccc32)c(C)c1
6.8% (inactive)	3.3%	COC(=O)C1CCCCC1C(=O)N1CCc2ccccc2C1CN1C(=O)c2ccccc2C1=O (centres undefined)
